Source: ChEMBL document CHEMBL4229344 (Eur J Med Chem, 2018)
The source made the active and inactive calls. The rule behind the calls is not given here.

Assays:
[1] = target: Serine/threonine-protein kinase 10 (Homo sapiens) (UniProt O94804); experiment: Binding affinity to wild-type human partial length LOK (E16 to V314 residues) expressed in bacterial expression system assessed as residual binding level at 1 uM by Kinomescan method relative to control
In short: (§1)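 Kinome-wide competition binding screen against a panel of 468 purified kinases/mutants, with the test compound at a single concentration of 1 μM. Read-out is the relative binding activity of each kinase in the presence of compound.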

[2] = target: Ribosomal protein S6 kinase alpha-6 (Homo sapiens) (UniProt Q9UK32); experiment: Binding affinity to wild-type human partial length C-terminal RSK4 kinase domain 2 (I401 to Y711 residues) expressed in bacterial expression system assessed as residual binding level at 1 uM by Kinomescan method relative to control
NCI-H1703 = experiment: Induction of apoptosis in human NCI-H1703 cells assessed as cleaved PARP expression level after 72 hrs in presence of PDGF-AA by Western blot analysis; assay type: functional, cell-based
In short: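 Cells exposed to compound or DMSO for the stated periods, then lysed and immunoblotted for PARP and caspase-3 cleavage, with β-actin as loading control. NCI-H1703 stimulation used PDGF AA at 100 ng/mL.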

[3] = target: Serine/threonine-protein kinase PAK 1 (Homo sapiens) (UniProt Q13153); experiment: Binding affinity to wild-type human partial length PAK1 (S149 to H545 residues) expressed in bacterial expression system assessed as residual binding level at 1 uM by Kinomescan method relative to control
[4] = target: Cytoplasmic tyrosine-protein kinase BMX (Homo sapiens) (UniProt P51813); experiment: Binding affinity to wild-type human full length BMX (M1 to H675 residues) expressed in bacterial expression system assessed as residual binding level at 1 uM by Kinomescan method relative to control
In short: (§2)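 Single-concentration (1 μM) competition-binding screen run by KINOMEscan against a panel of 468 purified kinases and mutants. The read-out is the relative binding activity of the test compound to each kinase.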

[5] = target: Mitogen-activated protein kinase kinase kinase kinase 5 (Homo sapiens) (UniProt Q9Y4K4); experiment: Binding affinity to wild-type human partial length MAP4K5 (M1 to P297 residues) expressed in bacterial expression system assessed as residual binding level at 1 uM by Kinomescan method relative to control
[6] = system: Platelet-derived growth factor receptor alpha (Homo sapiens), P16234 [T674I]; experiment: Inhibition of TEL-fused PDGFRalpha T674I mutant (unknown origin) expressed in mouse BA/F3 cells assessed as growth inhibition after 72 hrs by CellTiter-Glo or CCK-8 assay; assay type: cell-based
[7] = target: SRSF protein kinase 2 (Homo sapiens) (UniProt P78362); experiment: Binding affinity to wild-type human full length SRPK2 (M1 to S686 residues) expressed in bacterial expression system assessed as residual binding level at 1 uM by Kinomescan method relative to control
In short: (§3)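 Single-concentration KINOMEscan (DiscoverX) binding screen at 1 μM against a panel of 468 purified kinases and mutants. The read-out is binding relative to control.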

[8] = target: Dual specificity protein kinase CLK2 (Homo sapiens) (UniProt P49760); experiment: Binding affinity to wild-type human partial length CLK2 (D144 to R498 residues) expressed in bacterial expression system assessed as residual binding level at 1 uM by Kinomescan method relative to control; in short: as §1
[9] = target: 1-phosphatidylinositol 3-phosphate 5-kinase (Homo sapiens) (UniProt Q9Y2I7); experiment: Binding affinity to wild-type human partial length PIKFYVE (F1512 to C2098 residues) expressed in mammalian expression system assessed as residual binding level at 1 uM by Kinomescan method relative to control
In short: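 KINOMEscan competition binding against a panel of 468 purified kinases/mutants, compound tested at 1 μM; readout is relative binding activity versus control.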

[10] = target: Ephrin type-B receptor 6 (Homo sapiens) (UniProt O15197); experiment: Binding affinity to wild-type human partial length EPHB6 (Q634 to P948 residues) expressed in mammalian expression system assessed as residual binding level at 1 uM by Kinomescan method relative to control
[11] = target: Serine/threonine-protein kinase BRSK2 (Homo sapiens) (UniProt Q8IWQ3); experiment: Binding affinity to wild-type human full length BRSK2 (M1 to L674 residues) expressed in bacterial expression system assessed as residual binding level at 1 uM by Kinomescan method relative to control; in short: as §2
[12] = system: Phosphatidylinositol 4,5-bisphosphate 3-kinase catalytic subunit alpha isoform (Homo sapiens), P42336 [H1047Y]; experiment: Binding affinity to human partial length PIK3CA H1047Y mutant (R108 to N1068 residues) expressed in mammalian expression system assessed as residual binding level at 1 uM by Kinomescan method relative to control
In short: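 Kinome-wide single-concentration binding screen (KINOMEscan) at 1 μM against a panel of 468 purified kinases and mutants. Read-out is relative binding of each kinase compared with control. Selectivity across the panel was summarised as an S(10) score.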

[13] = target: Macrophage-stimulating protein receptor (Homo sapiens) (UniProt Q04912); experiment: Binding affinity to wild-type human partial length MST1R (I1057 to L1363 residues) expressed in bacterial expression system assessed as residual binding level at 1 uM by Kinomescan method relative to control
[14] = target: Dual serine/threonine and tyrosine protein kinase (Homo sapiens) (UniProt Q6XUX3); experiment: Binding affinity to wild-type human full length RIPK5 (M1 to T929 residues) expressed in mammalian expression system assessed as residual binding level at 1 uM by Kinomescan method relative to control; in short: as §3
[15] = target: Protein kinase C iota type (Homo sapiens) (UniProt P41743); experiment: Binding affinity to wild-type human partial length PRKCI (H215 to V587 residues) expressed in mammalian expression system assessed as residual binding level at 1 uM by Kinomescan method relative to control
[16] = target: Casein kinase I isoform epsilon (Homo sapiens) (UniProt P49674); experiment: Binding affinity to wild-type human full length CSNK1E (M1 to K416 residues) expressed in bacterial expression system assessed as residual binding level at 1 uM by Kinomescan method relative to control; in short: as §2
[17] = target: Phosphatidylinositol 4-kinase beta (Homo sapiens) (UniProt Q9UBF8); experiment: Binding affinity to wild-type human full length PIK4CB (M1 to M828 residues) expressed in mammalian expression system assessed as residual binding level at 1 uM by Kinomescan method relative to control; in short: as §3
[18] = target: Focal adhesion kinase 1 (Homo sapiens) (UniProt Q05397); experiment: Binding affinity to wild-type human partial length FAK (D402 to R696 residues) expressed in bacterial expression system assessed as residual binding level at 1 uM by Kinomescan method relative to control
[19] = target: Interferon-induced, double-stranded RNA-activated protein kinase (Homo sapiens) (UniProt P19525); experiment: Binding affinity to wild-type human partial length PRKR (F247 to C551 residues) expressed in bacterial expression system assessed as residual binding level at 1 uM by Kinomescan method relative to control
[20] = target: Bone morphogenetic protein receptor type-2 (Homo sapiens) (UniProt Q13873); experiment: Binding affinity to wild-type human partial length BMPR2 (R179 to Q526 residues) expressed in mammalian expression system assessed as residual binding level at 1 uM by Kinomescan method relative to control; in short: as §3

Mitogen-activated protein kinase kinase kinase kinase 5 (Homo sapiens), sequence (Q9Y4K4 whole entry, looked up, the tested form may be a part): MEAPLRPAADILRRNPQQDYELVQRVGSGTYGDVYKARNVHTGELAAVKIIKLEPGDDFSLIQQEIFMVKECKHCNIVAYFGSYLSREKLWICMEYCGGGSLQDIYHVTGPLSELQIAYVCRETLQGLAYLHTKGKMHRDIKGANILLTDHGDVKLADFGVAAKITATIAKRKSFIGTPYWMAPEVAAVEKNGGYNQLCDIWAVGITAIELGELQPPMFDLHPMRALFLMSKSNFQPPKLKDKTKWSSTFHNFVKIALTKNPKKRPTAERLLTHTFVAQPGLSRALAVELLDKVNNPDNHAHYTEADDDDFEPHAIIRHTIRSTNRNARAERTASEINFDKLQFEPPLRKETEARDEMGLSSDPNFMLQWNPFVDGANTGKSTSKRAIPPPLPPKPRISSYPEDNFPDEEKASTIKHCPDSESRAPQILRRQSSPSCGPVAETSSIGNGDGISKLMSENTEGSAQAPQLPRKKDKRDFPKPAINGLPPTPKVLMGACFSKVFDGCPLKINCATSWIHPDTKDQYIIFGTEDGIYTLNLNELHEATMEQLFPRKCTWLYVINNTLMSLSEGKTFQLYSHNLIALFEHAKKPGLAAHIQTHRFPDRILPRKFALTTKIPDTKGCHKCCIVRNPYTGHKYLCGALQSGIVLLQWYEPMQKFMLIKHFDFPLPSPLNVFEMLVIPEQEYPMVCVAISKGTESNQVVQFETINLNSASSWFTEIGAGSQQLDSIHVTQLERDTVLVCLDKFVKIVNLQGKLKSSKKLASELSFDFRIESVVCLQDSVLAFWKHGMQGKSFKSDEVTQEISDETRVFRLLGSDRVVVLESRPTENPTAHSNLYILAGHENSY
Phosphatidylinositol 4,5-bisphosphate 3-kinase catalytic subunit alpha isoform (Homo sapiens), P42336 [H1047Y], sequence (P42336 whole entry H1047Y, the tested form may be a part, canonical isoform): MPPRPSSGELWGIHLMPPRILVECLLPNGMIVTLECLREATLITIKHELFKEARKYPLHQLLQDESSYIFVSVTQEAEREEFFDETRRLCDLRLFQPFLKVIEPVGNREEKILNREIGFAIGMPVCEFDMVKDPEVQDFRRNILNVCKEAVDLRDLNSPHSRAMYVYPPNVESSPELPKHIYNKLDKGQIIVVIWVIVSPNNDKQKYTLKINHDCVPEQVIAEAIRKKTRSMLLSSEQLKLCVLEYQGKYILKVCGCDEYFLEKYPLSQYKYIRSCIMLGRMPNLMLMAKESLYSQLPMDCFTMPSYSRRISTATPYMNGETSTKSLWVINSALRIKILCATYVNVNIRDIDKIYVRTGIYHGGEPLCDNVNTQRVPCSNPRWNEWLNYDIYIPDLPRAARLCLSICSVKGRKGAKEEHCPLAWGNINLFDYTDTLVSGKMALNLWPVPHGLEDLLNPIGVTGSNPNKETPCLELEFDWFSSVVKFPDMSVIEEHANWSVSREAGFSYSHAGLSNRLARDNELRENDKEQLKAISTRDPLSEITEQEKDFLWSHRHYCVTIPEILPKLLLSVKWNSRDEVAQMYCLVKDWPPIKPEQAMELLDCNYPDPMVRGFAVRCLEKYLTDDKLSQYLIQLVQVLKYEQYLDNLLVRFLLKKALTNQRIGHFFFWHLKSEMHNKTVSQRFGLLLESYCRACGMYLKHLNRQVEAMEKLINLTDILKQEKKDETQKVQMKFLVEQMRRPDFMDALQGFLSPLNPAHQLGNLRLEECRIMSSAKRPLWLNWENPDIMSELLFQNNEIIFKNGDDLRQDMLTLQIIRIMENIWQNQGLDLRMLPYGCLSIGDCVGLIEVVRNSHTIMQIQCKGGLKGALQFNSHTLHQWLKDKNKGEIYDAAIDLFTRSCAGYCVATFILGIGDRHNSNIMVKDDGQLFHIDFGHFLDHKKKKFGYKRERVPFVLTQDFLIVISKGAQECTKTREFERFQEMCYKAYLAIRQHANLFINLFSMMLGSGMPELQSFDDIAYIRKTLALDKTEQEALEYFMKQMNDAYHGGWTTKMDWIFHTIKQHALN
Serine/threonine-protein kinase PAK 1 (Homo sapiens), sequence (Q13153 whole entry, the tested form may be a part): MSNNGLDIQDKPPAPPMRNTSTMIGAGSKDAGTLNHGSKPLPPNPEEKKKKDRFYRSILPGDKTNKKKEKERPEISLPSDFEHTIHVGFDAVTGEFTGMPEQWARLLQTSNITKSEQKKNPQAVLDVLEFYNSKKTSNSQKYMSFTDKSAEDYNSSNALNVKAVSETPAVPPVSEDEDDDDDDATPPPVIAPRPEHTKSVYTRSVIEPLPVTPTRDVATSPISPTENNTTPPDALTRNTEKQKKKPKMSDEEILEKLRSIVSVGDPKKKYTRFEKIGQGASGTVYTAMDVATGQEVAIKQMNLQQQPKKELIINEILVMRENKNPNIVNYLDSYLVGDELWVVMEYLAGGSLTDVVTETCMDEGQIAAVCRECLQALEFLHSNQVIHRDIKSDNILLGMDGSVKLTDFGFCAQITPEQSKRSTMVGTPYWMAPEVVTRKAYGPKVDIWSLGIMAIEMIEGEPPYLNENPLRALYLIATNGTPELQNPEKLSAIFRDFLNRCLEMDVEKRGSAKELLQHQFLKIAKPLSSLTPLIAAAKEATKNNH
Ribosomal protein S6 kinase alpha-6 (Homo sapiens), sequence (Q9UK32 whole entry, the tested form may be a part): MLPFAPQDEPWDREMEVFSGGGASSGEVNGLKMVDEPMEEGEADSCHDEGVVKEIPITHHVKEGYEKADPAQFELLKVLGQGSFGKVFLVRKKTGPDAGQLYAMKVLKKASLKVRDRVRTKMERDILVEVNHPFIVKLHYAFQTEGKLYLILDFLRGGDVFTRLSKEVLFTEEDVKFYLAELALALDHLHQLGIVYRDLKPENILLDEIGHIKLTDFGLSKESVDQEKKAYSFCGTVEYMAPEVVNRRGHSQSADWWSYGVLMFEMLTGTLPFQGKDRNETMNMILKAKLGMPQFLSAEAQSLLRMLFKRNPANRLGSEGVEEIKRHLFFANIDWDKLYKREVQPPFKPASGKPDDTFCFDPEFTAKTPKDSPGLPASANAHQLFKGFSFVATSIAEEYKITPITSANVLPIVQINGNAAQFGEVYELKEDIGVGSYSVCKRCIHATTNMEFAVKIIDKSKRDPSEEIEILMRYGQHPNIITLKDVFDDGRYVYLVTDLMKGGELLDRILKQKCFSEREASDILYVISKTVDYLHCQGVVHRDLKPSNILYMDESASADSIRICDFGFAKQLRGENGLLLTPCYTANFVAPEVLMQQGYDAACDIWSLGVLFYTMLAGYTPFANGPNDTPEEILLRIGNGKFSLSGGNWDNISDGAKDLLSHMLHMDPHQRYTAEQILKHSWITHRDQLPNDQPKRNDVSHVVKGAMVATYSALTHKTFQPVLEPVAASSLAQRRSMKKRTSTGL
Focal adhesion kinase 1 (Homo sapiens), sequence (Q05397 2-1052 limits assumed): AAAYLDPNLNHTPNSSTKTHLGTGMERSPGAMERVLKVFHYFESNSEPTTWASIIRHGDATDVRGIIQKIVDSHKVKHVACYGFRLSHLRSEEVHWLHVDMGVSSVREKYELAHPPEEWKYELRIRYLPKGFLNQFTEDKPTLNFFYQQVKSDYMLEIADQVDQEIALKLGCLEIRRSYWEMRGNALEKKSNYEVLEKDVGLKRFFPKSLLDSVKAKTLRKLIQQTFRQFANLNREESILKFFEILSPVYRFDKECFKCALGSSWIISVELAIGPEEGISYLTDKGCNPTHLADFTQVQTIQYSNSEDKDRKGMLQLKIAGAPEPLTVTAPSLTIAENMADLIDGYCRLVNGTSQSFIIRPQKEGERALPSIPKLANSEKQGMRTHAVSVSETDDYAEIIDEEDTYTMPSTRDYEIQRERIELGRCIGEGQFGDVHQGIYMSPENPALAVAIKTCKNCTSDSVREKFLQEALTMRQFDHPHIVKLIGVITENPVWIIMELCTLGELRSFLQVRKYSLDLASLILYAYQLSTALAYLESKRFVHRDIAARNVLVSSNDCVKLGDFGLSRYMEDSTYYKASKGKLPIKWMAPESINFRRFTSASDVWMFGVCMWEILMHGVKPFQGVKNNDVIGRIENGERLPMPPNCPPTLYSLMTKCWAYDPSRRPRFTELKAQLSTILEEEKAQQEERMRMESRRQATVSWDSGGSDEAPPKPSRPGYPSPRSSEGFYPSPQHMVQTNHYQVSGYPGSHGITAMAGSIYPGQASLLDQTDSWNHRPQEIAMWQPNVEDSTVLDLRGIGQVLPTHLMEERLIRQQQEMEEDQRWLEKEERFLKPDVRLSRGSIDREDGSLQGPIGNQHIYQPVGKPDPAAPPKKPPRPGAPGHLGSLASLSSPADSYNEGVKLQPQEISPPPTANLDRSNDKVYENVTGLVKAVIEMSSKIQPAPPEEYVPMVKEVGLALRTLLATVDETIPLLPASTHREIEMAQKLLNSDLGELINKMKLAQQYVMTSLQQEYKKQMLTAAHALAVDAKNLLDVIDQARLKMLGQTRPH
Casein kinase I isoform epsilon (Homo sapiens), sequence (P49674 whole entry, looked up, the tested form may be a part, canonical isoform): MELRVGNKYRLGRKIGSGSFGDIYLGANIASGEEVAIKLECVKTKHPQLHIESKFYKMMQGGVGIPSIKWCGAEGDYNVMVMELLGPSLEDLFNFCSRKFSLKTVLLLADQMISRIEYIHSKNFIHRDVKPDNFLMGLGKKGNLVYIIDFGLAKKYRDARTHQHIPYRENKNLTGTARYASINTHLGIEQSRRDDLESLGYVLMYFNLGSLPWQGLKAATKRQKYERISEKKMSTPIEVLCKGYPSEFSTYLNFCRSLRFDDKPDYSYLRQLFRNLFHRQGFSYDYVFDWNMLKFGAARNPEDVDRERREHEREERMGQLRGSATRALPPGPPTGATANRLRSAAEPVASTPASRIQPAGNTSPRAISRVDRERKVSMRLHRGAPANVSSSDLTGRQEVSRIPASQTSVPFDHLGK

Cc1ccc(NC(=O)c2ccc(CN(CCN(C)C)C(=O)c3cccnc3)cc2)cc1Nc1nccc(-c2cccnc2)n1
Activity [1]: 28% | Activity [2]: 100% | Activity (NCI-H1703): Active | Activity [3]: 95% | Activity [4]: 100% | Activity [5]: 97% | GI50 [6]: > 10 µM | Activity [7]: 86% | Activity [8]: 73% | Activity [9]: 91% | Activity [10]: 100% | Activity [11]: 97% | Activity [12]: 76% | Activity [13]: 100% | Activity [14]: 81% | Activity [15]: 100% | Activity [16]: 97% | Activity [17]: 100% | Activity [18]: 90% | Activity [19]: 100% | Activity [20]: 100%
